According to ChEMBL document CHEMBL4706681, “New 2-Pyrazoline and Hydrazone Derivatives as Potent and Selective Monoamine Oxidase A Inhibitors” (J Med Chem, 2021):
Activity calls are given as the source filed them. No cut-off for these calls is given here.

Tests used:
[1] = target: T1, Amine oxidase [flavin-containing] B (Homo sapiens, UniProt P27338); assay: Reversible inhibition of human MAO-B assessed as residual enzyme activity at 4 fold IC50 incubated for 15 mins and measured before dialysis relative to control
T1 sequence (P27338 whole entry): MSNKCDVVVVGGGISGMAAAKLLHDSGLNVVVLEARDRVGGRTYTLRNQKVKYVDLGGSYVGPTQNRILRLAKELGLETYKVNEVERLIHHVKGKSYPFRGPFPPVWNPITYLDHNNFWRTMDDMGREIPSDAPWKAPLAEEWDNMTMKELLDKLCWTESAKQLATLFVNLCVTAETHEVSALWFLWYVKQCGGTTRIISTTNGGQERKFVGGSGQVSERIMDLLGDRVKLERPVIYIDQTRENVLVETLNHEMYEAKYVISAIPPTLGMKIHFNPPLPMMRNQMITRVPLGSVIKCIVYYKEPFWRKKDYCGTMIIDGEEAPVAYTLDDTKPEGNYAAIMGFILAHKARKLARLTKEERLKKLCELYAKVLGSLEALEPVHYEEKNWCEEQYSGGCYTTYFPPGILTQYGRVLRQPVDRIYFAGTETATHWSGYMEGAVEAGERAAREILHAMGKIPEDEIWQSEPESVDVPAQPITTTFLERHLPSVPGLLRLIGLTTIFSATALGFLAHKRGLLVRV
Summary of the method: (§1)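 Dialysed (MWCO 12 000) at 4 °C for 24 h against 100 mM potassium phosphate pH 7.4, 5% sucrose, buffer changed twice. Dialysed and undialysed mixtures assayed together; residual activity from triplicates.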

[2] = Cytotoxicity against human HepG2 cells assessed as cell viability at 30 uM incubated for 2 hrs by MTT assay relative to control; type: cell-based; settings: read-out: Activity
Summary of the method: (§2)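 HepG2 human hepatoma cells; viability read by MTT assay, with 0.1% DMSO as vehicle control. Viability given as % of control, mean ± SEM (n = 3); p < 0.05 taken as significant.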

[3] = target: T2, Amine oxidase [flavin-containing] A (Homo sapiens, UniProt P21397); assay: Inhibition of recombinant human MAO-A expressed in baculovirus infected BTI insect cells using p-tyramine as substrate incubated for 30 mins by Amplex red reagent based fluorescence analysis
T2 sequence (P21397 whole entry): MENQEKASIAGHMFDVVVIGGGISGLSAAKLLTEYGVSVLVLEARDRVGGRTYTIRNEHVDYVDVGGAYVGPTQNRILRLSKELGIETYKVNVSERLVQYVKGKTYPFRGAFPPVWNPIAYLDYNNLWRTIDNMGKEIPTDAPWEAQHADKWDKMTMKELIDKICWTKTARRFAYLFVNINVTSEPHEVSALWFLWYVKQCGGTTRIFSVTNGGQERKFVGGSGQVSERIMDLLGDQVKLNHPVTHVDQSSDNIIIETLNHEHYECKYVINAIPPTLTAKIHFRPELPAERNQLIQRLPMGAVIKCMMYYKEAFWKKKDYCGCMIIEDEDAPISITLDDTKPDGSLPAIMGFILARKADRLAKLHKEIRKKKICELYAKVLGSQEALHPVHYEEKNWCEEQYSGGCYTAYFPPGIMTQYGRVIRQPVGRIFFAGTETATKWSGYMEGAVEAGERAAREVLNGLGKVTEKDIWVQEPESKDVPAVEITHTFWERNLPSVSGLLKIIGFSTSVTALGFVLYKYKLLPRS

[4] = Effect on locomotor activity in CD1 mouse assessed as total distance traveled at 30 mg/kg, po administered via gavage for 7 days by open field test; type: ADME, organism-based; settings: in vivo, 168 h, time 7 day
Summary of the method: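 Each mouse placed in the centre of a 50 × 50 × 30 cm black box and video-tracked; total distance travelled over 5 min; n = 8–10.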

[5] = target: T2, Amine oxidase [flavin-containing] A; assay: Reversible inhibition of human MAO-A assessed as residual enzyme activity at 4 fold IC50 incubated for 15 mins and measured 24 hrs post dialysis by dialysis method relative to control; settings: 24.25 h, time 1455 min; summary of the method: as §1
[6] = target: T1, Amine oxidase [flavin-containing] B; assay: Reversible inhibition of human MAO-B assessed as residual enzyme activity at 4 fold IC50 incubated for 15 mins and measured 24 hrs post dialysis relative to control; settings: 24.25 h, time 1455 min; summary of the method: as §1
[7] = target: T1, Amine oxidase [flavin-containing] B; assay: Inhibition of recombinant human MAO-B expressed in baculovirus infected BTI insect cells using p-tyramine as substrate incubated for 30 mins by Amplex red reagent based fluorescence analysis; type: cell-based
[8] = target: T2, Amine oxidase [flavin-containing] A; assay: Reversible inhibition of human MAO-A assessed as residual enzyme activity at 4 fold IC50 incubated for 15 mins and measured before dialysis by dialysis method relative to control; summary of the method: as §1
[9] = Cytotoxicity against human HepG2 cells assessed as cell viability at 15 uM incubated for 2 hrs by MTT assay relative to control; type: cell-based; settings: read-out: Activity; summary of the method: as §2
Mus musculus [10] = assay: Antidepressant-like activity in CD1 mouse assessed as reduction in immobility time at 30 mg/kg, po administered via gavage as single dose measured after 1 hr by Porsolt-forced swim test; type: functional, organism-based
[11] = Cytotoxicity against human HepG2 cells assessed as cell viability at 7.5 uM incubated for 2 hrs by MTT assay relative to control; type: cell-based; settings: read-out: Activity; summary of the method: as §2
Mus musculus [12] = assay: Antidepressant-like activity in CD1 mouse assessed as reduction in immobility time at 30 mg/kg, po administered via gavage for 7 days and measured 1 h post last dose by Porsolt-forced swim test; type: functional, organism-based; settings: time 7.0 day
Summary of the method: (§3)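 Male albino CD-1 mice (20–25 g), 12 h light/dark, food and water ad libitum. Dosed by oral gavage once daily for 7 days in 200 μL 0.5% CMC; vehicle-only controls. […] Forced swim test run 1 h after the last dose. Immobility scored every 60 s over 6 min; n = 8–12.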

Mus musculus [13] = assay: Antidepressant-like activity in CD1 mouse assessed as maximum efficacy at 20 mg/kg, po administered as subchronic dose gavage for 7 days and measured 1 h post last dose by Porsolt-forced swim test; type: functional, organism-based; settings: time 7.0 day; summary of the method: as §3
[14] = Ex vivo inhibition of MAOA in CD1 mouse brain homogenates assessed as 5-HT levels at 30 mg/kg, po administered as single acute dose via gavage and measured after 1 hr by ELISA kit method (reference value: 0.80 +/- 0.006 ug/g); type: functional
[15] = Ex vivo inhibition of MAOA in CD1 mouse brain homogenates assessed as 5-HT levels at 30 mg/kg, po administered as subchronic dose via gavage for 7 days and measured 1 hr post last dose by ELISA kit method (reference value: 0.78 +/- 0.01 ug/g); type: functional; settings: time 7 day
[16] = Ex vivo inhibition of MAOA in CD1 mouse brain homogenates assessed as dopamine levels at 30 mg/kg, po administered as single acute dose via gavage and measured after 1 hr by ELISA kit method (reference value: 7.08 +/- 0.58 ug/g); type: functional
[17] = Ex vivo inhibition of MAOA in CD1 mouse brain homogenates assessed as MAOA level at 30 mg/kg, po administered as subchronic dose via gavage for 7 days and measured 1 hr post last dose by monoamine oxidase assay (reference value: 0.40 +/- 0.005 nmol/min/mg); type: functional; settings: time 7 day
[18] = Ex vivo inhibition of MAOA in CD1 mouse brain homogenates assessed as inhibition of 5-HT deamination by measuring 5-HIAA metabolite levels by using at 30 mg/kg, po administered as subchronic dose via gavage for 7 days and measured 1 hr post last dose by HPLC analysis (reference value: 0.18 +/- 0.01 ug/g); type: functional; settings: time 7 day
[19] = Selectivity index, ratio of Ki for inhibition of recombinant human MAO-A to Ki for inhibition of recombinant human MAO-B using p-tyramine as substrate
[20] = Ex vivo inhibition of MAOA in CD1 mouse brain homogenates assessed as assessed as inhibition of 5-HT deamination by measuring 5-HIAA metabolite levels at 30 mg/kg, po administered as single acute dose via gavage and measured after 1 hr by HPLC analysis (reference value: 0.28 +/- 0.011 ug/g); type: functional
[21] = Ex vivo inhibition of MAOA in CD1 mouse brain homogenates assessed as assessed as inhibition of dopamine deamination by measuring DOPAC metabolite levels at 30 mg/kg, po administered as single acute dose via gavage and measured after 1 hr by HPLC analysis (reference value: 1.22 +/- 0.2 ug/g); type: functional
[22] = Permeability of compound in PBS/EtOH buffer (70:30) at 25 ug/ml incubated for 16 hrs by UV plate reader based PAMPA-BBB
[23] = Ex vivo inhibition of MAOA in CD1 mouse brain homogenates assessed as MAOA level at 30 mg/kg, po administered as single acute dose via gavage and measured after 1 hr by monoamine oxidase assay (reference value: 0.40 +/- 0.012 nmol/min/mg); type: functional
[24] = target: T2, Amine oxidase [flavin-containing] A; assay: Irreversible inhibition of human MAO-A assessed as residual enzyme activity at 4 fold IC50 incubated for 15 mins and measured before dialysis relative to control
Summary of the method: (§4)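 Recombinant hMAO-A (1 U/mL) was preincubated with inhibitor for 15 min at 37 °C in 0.05 M potassium phosphate, pH 7.4, with 5% sucrose and 1% DMSO. It was then dialyzed at 4 °C against 100 mM potassium phosphate, pH 7.4, 5% sucrose (12 000 MWCO), with buffer replaced twice over 24 h. Dialyzed and undialyzed mixtures were assayed together for MAO-A activity, in triplicate; residual activity is given as mean ± SEM.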

[25] = target: T2, Amine oxidase [flavin-containing] A; assay: Irreversible inhibition of human MAO-A assessed as residual enzyme activity at 4 fold IC50 incubated for 15 mins and measured 24 hrs post dialysis relative to control; settings: 24.25 h, time 1455 min; summary of the method: as §4

Structure (SMILES) | Activity [1] [%] | viability at 2 h, 30 µM [2] [%] | Ki [3] [µM] | Activity [4] | Activity [5] [%] | Activity [6] [%] | Ki [7] [µM] | Activity [8] [%] | viability at 2 h, 15 µM [9] [%] | Activity (Mus musculus [10]) | viability at 2 h, 7.5 µM [11] [%] | Activity (Mus musculus [12]) | Activity [14] [µg/g] | Activity [15] [µg/g] | Activity [16] [µg/g] | Activity [17] [nmol/min/mg] | Activity [18] [µg/g] | Ratio Ki [19] | Activity [20] [µg/g] | Activity [21] [µg/g] | other results
COc1ccc(C(/C=C/c2cccc(OC)c2OC)=N/NC(=O)Cn2c(=O)oc3ccc(Cl)cc32)cc1 | 82.37 | 88.5 | 0.01 | Non-Toxic | 93.57 | 95.21 | 1850 | 20.16 | 99.1 | Active | 118 | Active |  |  |  |  |  |  |  |  | Activity (Mus musculus [13]): inactive
COc1ccc(C2CC(c3ccccc3)=NN2C(=O)Cn2c(=O)oc3ccccc32)cc1OC (centres undefined) | 78.9 | 85.3 | 0.009 | Non-Toxic | 94 | 94.8 | 20 | 23.11 | 88.2 | inactive | 90.4 | Active | 0.91 | 1.04 | 7.08 | 0.27 | 0.24 | 4.55 10^-5No_unit | 0.32 | 1.23 | Papp at 16 h, 25 ug/ml [22]: 9.44 ×10⁻⁶ cm/s; Activity [23]: 0.28 nmol/min/mg
C#CCN(C)[C@H](C)Cc1ccccc1 [SELEGILINE] |  | 84 |  |  |  |  |  |  | 87.2 |  | 90 |  |  |  |  |  |  |  |  |  | Activity [24]: 89.96%; Activity [25]: 90.01%
COc1ccc(C2=NN(C(=O)Cn3c(=O)oc4ccccc43)C(c3ccccc3Cl)C2)cc1 (centres undefined) | 78.2 | 85 | 0.001 | Non-Toxic | 90.16 | 91.5 | 1.25 | 18.11 | 90 | Active | 91.2 | Active | 0.98 | 1.19 | 7.1 | 0.24 | 0.31 | 8 10^-4No_unit | 0.35 | 1.24 | Papp at 16 h, 25 ug/ml [22]: 11 ×10⁻⁶ cm/s; Activity [23]: 0.25 nmol/min/mg
COc1cccc(C2CC(c3ccccc3)=NN2C(=O)Cn2c(=O)oc3ccccc32)c1 (centres undefined) | 85 | 77.3 | 0.008 | Non-Toxic | 91.74 | 92.25 | 8.25 | 24.55 | 88.3 | inactive | 96.2 | Active | 0.88 | 1.01 | 7.08 | 0.29 | 0.24 | 0.00097 | 0.32 | 1.23 | Papp at 16 h, 25 ug/ml [22]: 8.9 ×10⁻⁶ cm/s; Activity [23]: 0.31 nmol/min/mg
